According to ChEMBL document CHEMBL1136251, “Synthesis and biological evaluation of menthol-based derivatives as inhibitors of plasminogen activator inhibitor-1 (PAI-1)” (Bioorg Med Chem Lett, 2003):

Tests used:
[1] = target: T1, Plasminogen activator inhibitor 1 (Homo sapiens, UniProt P05121); assay: Plasminogen Activator Inhibitor-1 (PAI-1) activity was determined by inhibition of Urokinase-type plasminogen activator using primary assay
Procedure, shortened: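 Human recombinant PAI-1 (6 nM) preincubated with compound for 2 min at room temperature in 50 mM Tris-HCl, 150 mM NaCl, 2.5 mM CaCl2, 0.1% PEG 6000, pH 7.5. Human kidney urokinase (0.0175 units/mL) added for a further 2 min, then chromogenic substrate S2444. Rate of absorbance change read at 405 nm. Controls with uPA alone and uPA plus PAI-1 on each plate. IC50 taken from dose-response curve fit.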

[2] = Bioavailability in rat (cannulated) (dose 2 mg/kg); assay type: ADME, organism-based; conditions: in vivo
Procedure, shortened: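 Given intravenously and orally at 2 mg/kg to cannulated conscious rats. Vehicle: 94% PEG/2% 0.1HCl/4% EtOH solution.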

[3] = target: T1, Plasminogen activator inhibitor 1; assay: Plasminogen Activator Inhibitor-1 (PAI-1) activity was determined using plasma clot lysis assay; assay type: functional, cell-free
Procedure, shortened: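 Pooled human plasma diluted 1:3 in 150 mM NaCl, 2 mM CaCl2, 20 mM Hepes, pH 7.4. Clotting started with human thrombin (30 nM), with exogenous human tPA (4 nM) present. Lysis followed at 37 °C by absorbance at 405 nm.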

T1 sequence (P05121 whole entry): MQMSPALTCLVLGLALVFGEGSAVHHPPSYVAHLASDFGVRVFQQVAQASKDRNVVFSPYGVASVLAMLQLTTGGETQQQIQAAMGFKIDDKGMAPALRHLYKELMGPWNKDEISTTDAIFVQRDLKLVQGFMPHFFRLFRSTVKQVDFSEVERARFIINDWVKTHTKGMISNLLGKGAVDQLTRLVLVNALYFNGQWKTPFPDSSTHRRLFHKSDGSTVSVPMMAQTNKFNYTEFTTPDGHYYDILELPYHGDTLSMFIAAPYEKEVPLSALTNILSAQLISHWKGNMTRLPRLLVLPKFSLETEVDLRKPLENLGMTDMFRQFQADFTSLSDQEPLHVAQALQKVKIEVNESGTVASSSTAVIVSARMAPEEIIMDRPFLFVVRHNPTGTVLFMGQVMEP

| SMILES | IC50 [1] | bioavailability [2] | IC50 [3] |
| --- | --- | --- | --- |
| CC(C)[C@@H]1CC[C@@H](C)C[C@H]1OCC(=O)Nc1cc(N2CCCC2C(=O)O)ccc1[N+](=O)[O-] (some centres undefined) | 2.2 µM |  |  |
| CC(C)[C@@H]1CC[C@@H](C)C[C@H]1OCC(=O)NCc1ccc(NCc2cc([N+](=O)[O-])ccc2O)cc1 | 2.7 µM |  |  |
| CC(C)[C@@H]1CC[C@@H](C)C[C@H]1OCC(=O)Nc1cc(N2CC(C(=O)O)C2)ccc1[N+](=O)[O-] | 2.9 µM |  |  |
| COc1cc(C(=O)O)c(Oc2c(CNc3ccc(CNC(=O)CO[C@@H]4C[C@H](C)CC[C@H]4C(C)C)cc3)c(O)cc(C)c2C(=O)O)c(O)c1C | 1.8 µM |  |  |
| COc1cc(C(=O)O)c2c(c1C)OC(=O)c1c(C)cc(O)c(CNc3ccc(CCNC(=O)CO[C@@H]4C[C@H](C)CC[C@H]4C(C)C)cc3)c1O2 | 3.9 µM |  |  |
| CC(C)[C@@H]1CC[C@@H](C)C[C@H]1OCC(=O)NCc1ccc(NCc2ccccc2)cc1 | > 15 µM |  |  |
| CC(C)[C@@H]1CC[C@@H](C)C[C@H]1OCC(=O)NCc1ccc(NCc2ccccc2Oc2ccccc2)cc1 | > 15 µM |  |  |
| CC(C)[C@@H]1CC[C@@H](C)C[C@H]1OCC(=O)NCc1ccc(NCc2ccncc2)cc1 | > 15 µM |  |  |
| CCCN(Cc1ccc(NCc2c(O)cc(C)c3c2Oc2c(C(=O)O)cc(OC)c(C)c2OC3=O)cc1)C(=O)CO[C@@H]1C[C@H](C)CC[C@H]1C(C)C | 5 µM |  |  |
| COc1ccc(Oc2ccccc2CNc2ccc(CNC(=O)CO[C@@H]3C[C@H](C)CC[C@H]3C(C)C)cc2)c(C(=O)O)c1 | 1.4 µM |  |  |
| COc1cc(C(=O)O)c2c(c1C)OC(=O)c1c(C)cc(O)c(CNc3cccc(CNC(=O)CO[C@@H]4C[C@H](C)CC[C@H]4C(C)C)c3)c1O2 | 1.4 µM |  |  |
| COc1cc(C(=O)O)c2c(c1C)OC(=O)c1c(C)cc(O)c(CNc3ccc(CNC(=O)CO[C@@H]4C[C@H](C)CC[C@H]4C(C)C)cc3)c1O2 | 1.4 µM | 23% | 0.1 µM |
| CC(C)[C@@H]1CC[C@@H](C)C[C@H]1OCC(=O)NCc1ccc(NCc2cc([N+](=O)[O-])ccc2Oc2cc(Oc3ccccc3)ccc2C(=O)O)cc1 | 2.6 µM |  |  |
| COc1cc(C(=O)O)c2c(c1C)OC(=O)c1c(C)cc(O)c(CN3CCC(NC(=O)CO[C@@H]4C[C@H](C)CC[C@H]4C(C)C)CC3)c1O2 | > 15 µM |  |  |
| CC(C)[C@@H]1CC[C@@H](C)C[C@H]1OCC(=O)Nc1cc(N2CCCCC2C(=O)O)ccc1[N+](=O)[O-] (some centres undefined) | 2.9 µM |  |  |
| CC(C)[C@@H]1CC[C@@H](C)C[C@H]1OCC(=O)NCc1ccc(NCc2cccc(C(=O)O)c2)cc1 | 7.8 µM |  |  |
| CC(C)[C@@H]1CC[C@@H](C)C[C@H]1OCC(=O)NCc1ccc(NCc2ccccc2S(=O)(=O)O)cc1 | > 15 µM |  |  |
| CC(C)[C@@H]1CC[C@@H](C)C[C@H]1OCC(=O)Nc1cc(Oc2ccc(C(=O)O)cn2)ccc1[N+](=O)[O-] | 2.6 µM |  |  |
| CC(C)[C@@H]1CC[C@@H](C)C[C@H]1OCC(=O)NCc1ccc(NCc2ccc(C(=O)O)cc2)cc1 | 3.2 µM |  |  |
| COc1ccc(Oc2cccc(F)c2CNc2ccc(CNC(=O)CO[C@@H]3C[C@H](C)CC[C@H]3C(C)C)cc2)c(C(=O)O)c1 | 1.4 µM |  |  |

Stronger by IC50 [1], values ahead:

| IC50 [1] | bioavailability [2] | IC50 [3] | SMILES |
| --- | --- | --- | --- |
| 0.6 µM |  |  | COc1cc(C(=O)O)c(Oc2c(CNc3ccc(CNC(=O)CO[C@@H]4C[C@H](C)CC[C@H]4C(C)C)cc3)c(O)cc(C)c2C(N)=O)c(O)c1C |
| 0.5 µM |  |  | COc1cccc(CNc2ccc(CNC(=O)CO[C@@H]3C[C@H](C)CC[C@H]3C(C)C)cc2)c1Oc1ncccc1C(=O)O |
| 0.94 µM | < 10% | 0.01 µM | CC(C)[C@@H]1CC[C@@H](C)C[C@H]1OCC(=O)Nc1cc(N2CCC(C(=O)O)CC2)ccc1[N+](=O)[O-] |
| 1.2 µM | 94% | 0.1 µM | COc1cccc(CNc2ccc(CNC(=O)CO[C@@H]3C[C@H](C)CC[C@H]3C(C)C)cc2)c1Oc1ccc([N+](=O)[O-])cc1C(=O)O |
| 0.53 µM |  |  | COc1cc(C(=O)O)c2c(c1C)OC(=O)c1c(C)cc(O)c(CNc3ccc(NC(=O)CO[C@@H]4C[C@H](C)CC[C@H]4C(C)C)nc3)c1O2 |
| 0.4 µM | < 10% | 0.1 µM | CC(C)[C@@H]1CC[C@@H](C)C[C@H]1OCC(=O)Nc1cc(Oc2cccc(C(=O)O)c2)ccc1[N+](=O)[O-] |
| 0.71 µM |  |  | CC(C)[C@@H]1CC[C@@H](C)C[C@H]1OCC(=O)NCc1ccc(NCc2c(F)cccc2Oc2c(O)cccc2C(=O)O)cc1 |
| 0.9 µM |  |  | CC(C)[C@@H]1CC[C@@H](C)C[C@H]1OCC(=O)Nc1cc(N[C@H]2CC[C@@H](C(=O)O)CC2)ccc1[N+](=O)[O-] |
| 1.1 µM |  |  | CC(C)[C@@H]1CC[C@@H](C)C[C@H]1OCC(=O)Nc1cc(N[C@H]2CC[C@H](C(=O)O)CC2)ccc1[N+](=O)[O-] |
| 0.7 µM |  |  | COc1cccc(CNc2ccc(CNC(=O)CO[C@@H]3C[C@H](C)CC[C@H]3C(C)C)cc2)c1Oc1ccc(N)cc1C(=O)O |
| 0.89 µM |  |  | CC(C)[C@@H]1CC[C@@H](C)C[C@H]1OCC(=O)Nc1cc(N2CCCC(C(=O)O)C2)ccc1[N+](=O)[O-] (some centres undefined) |
| 1.1 µM |  |  | COc1cc(C(=O)O)c2c(c1C)OC(=O)c1c(C)cc(O)c(CNc3ccc(NC(=O)CO[C@@H]4C[C@H](C)CC[C@H]4C(C)C)cc3)c1O2 |
| 0.71 µM |  |  | CC(C)[C@@H]1CC[C@@H](C)C[C@H]1OCC(=O)NCc1ccc(NCc2cc([N+](=O)[O-])ccc2Oc2ccccc2C(=O)O)cc1 |
| 0.38 µM | 24% | 0.01 µM | CC(C)[C@@H]1CC[C@@H](C)C[C@H]1OCC(=O)Nc1cc(Oc2ccc(C(=O)O)cc2)ccc1[N+](=O)[O-] |
